Assay results reported in ChEMBL document CHEMBL3421541, “Benzaldehyde Schiff bases regulation to the metabolism, hemolysis, and virulence genes expression in vitro and their structure-microbicidal activity relationship” (2015).
In brackets after ≈: the same amount, converted by molar mass. Activity calls are given as the source filed them.

How the values were obtained:
[1] = test system: Escherichia coli; experiment: Downregulation of IroD gene expression in Escherichia coli at 50 umol/L after 8 hrs by real-time RT-PCR analysis relative to control; type: functional, organism-based
How it was run: (§1)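 E. coli at 2×10^7 CFU/mL in LB was exposed to 50 µmol/L compound, or LB alone, for 8 h at 37 °C. Total RNA was then analysed by TaqMan real-time RT-PCR or semi-quantitative RT-PCR. Transcripts were normalised to gapA. Fold change is relative to time-matched medium-only cultures.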

[2] = test system: Escherichia coli; experiment: Upregulation of acrA gene expression in Escherichia coli at 50 umol/L after 8 hrs by real-time RT-PCR analysis relative to control; type: functional, organism-based; how it was run: as §1
[3] = test system: Escherichia coli; experiment: Downregulation of tsh gene expression in Escherichia coli at 50 umol/L after 8 hrs by real-time RT-PCR analysis relative to control; type: functional, organism-based; how it was run: as §1
[4] = test system: Escherichia coli; experiment: Downregulation of IroD gene expression in Escherichia coli at 50 umol/L after 8 hrs by semi-quantitative RT-PCR analysis relative to control; type: functional, organism-based; how it was run: as §1
[5] = test system: Escherichia coli; experiment: Antibacterial activity against Escherichia coli assessed as lowest concentration required to reduce growth by 1% after 8 hrs by ELISA plate reader analysis relative to control; type: functional
How it was run: (§2)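 MBC was found by broth microdilution. Inocula of 1×10^5 CFU/mL in LB were shaken at 37 °C with a series of compound concentrations, then read at OD450. MBC was defined as the lowest concentration reducing growth by 1% versus the inoculum control. Three independent experiments were run.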

[6] = test system: Escherichia coli; experiment: Downregulation of tsh gene expression in Escherichia coli at 50 umol/L after 8 hrs by semi-quantitative RT-PCR analysis relative to control; type: functional, organism-based; how it was run: as §1
[7] = test system: Escherichia coli; experiment: Upregulation of cysB gene expression in Escherichia coli at 50 umol/L after 8 hrs by real-time RT-PCR analysis relative to control; type: functional, organism-based; how it was run: as §1
[8] = test system: Escherichia coli; experiment: Antibacterial activity against Escherichia coli assessed as growth inhibition at 100 umol/L after 8 hrs by ELISA plate reader analysis relative to control; type: functional; conditions: read-out: GI
How it was run: (§3)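 Bacteria were seeded at 1×10^5 CFU/mL in LB, and compound was added to 100 µmol/L final. Compounds came from DMSO stock, with DMSO ≤1% (v/v) final. Cultures were shaken at 37 °C for 8 h and read at OD450. Inhibition % = (OD vehicle control − OD sample)/OD vehicle control × 100. Values are the mean of three independent experiments.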

[9] = test system: Escherichia coli; experiment: Upregulation of acrA gene expression in Escherichia coli at 50 umol/L after 8 hrs by semi-quantitative RT-PCR analysis relative to control; type: functional, organism-based; how it was run: as §1
[10] = test system: Escherichia coli; experiment: Upregulation of cysB gene expression in Escherichia coli at 50 umol/L after 8 hrs by semi-quantitative RT-PCR analysis relative to control; type: functional, organism-based; how it was run: as §1
[11] = test system: Staphylococcus aureus; experiment: Downregulation of saeR gene expression in Staphylococcus aureus at 50 umol/L after 8 hrs by semi-quantitative RT-PCR analysis relative to control; type: functional, organism-based
How it was run: (§4)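 S. aureus ATCC 25923 at 2×10^7 CFU/mL in LB was exposed to 50 µmol/L compound, or LB alone, for 8 h at 37 °C. Total RNA was analysed by TaqMan real-time RT-PCR or semi-quantitative RT-PCR, normalised to gyrB. Fold change is versus time-matched medium-only cultures, with data pooled from three experiments.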

[12] = test system: Staphylococcus aureus; experiment: Antibacterial activity against Staphylococcus aureus assessed as growth inhibition at 100 umol/L after 8 hrs by ELISA plate reader analysis relative to control; type: functional; conditions: read-out: GI; how it was run: as §3
[13] = test system: Staphylococcus aureus; experiment: Downregulation of saeR gene expression in Staphylococcus aureus at 50 umol/L after 8 hrs by real-time RT-PCR analysis relative to control; type: functional, organism-based; how it was run: as §4
[14] = test system: Staphylococcus aureus; experiment: Antibacterial activity against Staphylococcus aureus assessed as lowest concentration required to reduce growth by 1% after 8 hrs by ELISA plate reader analysis relative to control; type: functional; how it was run: as §2
[15] = test system: Staphylococcus aureus; experiment: Downregulation of mecA gene expression in Staphylococcus aureus at 50 umol/L after 8 hrs by real-time RT-PCR analysis relative to control; type: functional; how it was run: as §4
[16] = test system: Staphylococcus aureus; experiment: Downregulation of mecA gene expression in Staphylococcus aureus at 50 umol/L after 8 hrs by semi-quantitative RT-PCR analysis relative to control; type: functional; how it was run: as §4
[17] = test system: Staphylococcus aureus; experiment: Upregulation of hla gene expression in Staphylococcus aureus at 50 umol/L after 8 hrs by semi-quantitative RT-PCR analysis relative to control; type: functional, organism-based; how it was run: as §4
[18] = test system: Staphylococcus aureus; experiment: Upregulation of hla gene expression in Staphylococcus aureus at 50 umol/L after 8 hrs by real-time RT-PCR analysis relative to control; type: functional, organism-based; how it was run: as §4
[19] = test system: Bacillus subtilis; experiment: Antibacterial activity against Bacillus subtilis assessed as growth inhibition at 100 umol/L after 8 hrs by ELISA plate reader analysis relative to control; type: functional; conditions: read-out: GI; how it was run: as §3
[20] = test system: Bacillus subtilis; experiment: Downregulation of yhdP gene expression in Bacillus subtilis at 50 umol/L after 8 hrs by semi-quantitative RT-PCR analysis relative to control; type: functional, organism-based
How it was run: as §4, with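 “B. subtilis” for “S. aureus”, “6051” for “25923”, “16sRNA.” for “gyrB.”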

[21] = test system: Bacillus subtilis; experiment: Downregulation of yugS gene expression in Bacillus subtilis at 50 umol/L after 8 hrs by semi-quantitative RT-PCR analysis relative to control; type: functional, organism-based
How it was run: as §4, with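 “B. subtilis” for “S. aureus”, “6051” for “25923”, “16sRNA.” for “gyrB.”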

[22] = test system: Bacillus subtilis; experiment: Downregulation of yhdT gene expression in Bacillus subtilis at 50 umol/L after 8 hrs by real-time RT-PCR analysis relative to control; type: functional, organism-based
How it was run: as §4, with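 “B. subtilis” for “S. aureus”, “6051” for “25923”, “16sRNA.” for “gyrB.”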

[23] = test system: Bacillus subtilis; experiment: Antibacterial activity against Bacillus subtilis assessed as lowest concentration required to reduce growth by 1% after 8 hrs by ELISA plate reader analysis relative to control; type: functional; how it was run: as §2
[24] = test system: Bacillus subtilis; experiment: Downregulation of yugS gene expression in Bacillus subtilis at 50 umol/L after 8 hrs by real-time RT-PCR analysis relative to control; type: functional, organism-based
How it was run: as §4, with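 “B. subtilis” for “S. aureus”, “6051” for “25923”, “16sRNA.” for “gyrB.”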

[25] = test system: Bacillus subtilis; experiment: Downregulation of yqhC gene expression in Bacillus subtilis at 50 umol/L after 8 hrs by real-time RT-PCR analysis relative to control; type: functional, organism-based
How it was run: as §4, with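 “B. subtilis” for “S. aureus”, “6051” for “25923”, “16sRNA.” for “gyrB.”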

[26] = test system: Bacillus subtilis; experiment: Downregulation of yhdP gene expression in Bacillus subtilis at 50 umol/L after 8 hrs by real-time RT-PCR analysis relative to control; type: functional, organism-based
How it was run: as §4, with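 “B. subtilis” for “S. aureus”, “6051” for “25923”, “16sRNA.” for “gyrB.”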

[27] = test system: Bacillus subtilis; experiment: Downregulation of yqhC gene expression in Bacillus subtilis at 50 umol/L after 8 hrs by semi-quantitative RT-PCR analysis relative to control; type: functional, organism-based
How it was run: as §4, with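 “B. subtilis” for “S. aureus”, “6051” for “25923”, “16sRNA.” for “gyrB.”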

[28] = test system: Bacillus subtilis; experiment: Downregulation of yqhB gene expression in Bacillus subtilis at 50 umol/L after 8 hrs by semi-quantitative RT-PCR analysis relative to control; type: functional, organism-based
How it was run: as §4, with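 “B. subtilis” for “S. aureus”, “6051” for “25923”, “16sRNA.” for “gyrB.”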

[29] = test system: Bacillus subtilis; experiment: Downregulation of yqhB gene expression in Bacillus subtilis at 50 umol/L after 8 hrs by real-time RT-PCR analysis relative to control; type: functional, organism-based
How it was run: as §4, with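 “B. subtilis” for “S. aureus”, “6051” for “25923”, “16sRNA.” for “gyrB.”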

[30] = test system: Bacillus subtilis; experiment: Downregulation of yhdT gene expression in Bacillus subtilis at 50 umol/L after 8 hrs by semi-quantitative RT-PCR analysis relative to control; type: functional, organism-based
How it was run: as §4, with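 “B. subtilis” for “S. aureus”, “6051” for “25923”, “16sRNA.” for “gyrB.”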

[31] = test system: Staphylococcus aureus; experiment: Upregulation of sbi gene expression in Staphylococcus aureus at 50 umol/L after 8 hrs by semi-quantitative RT-PCR analysis relative to control; type: functional, organism-based; how it was run: as §4
[32] = test system: Staphylococcus aureus; experiment: Upregulation of mecA gene expression in Staphylococcus aureus at 50 umol/L after 8 hrs by real-time RT-PCR analysis relative to control; type: functional, organism-based; how it was run: as §4
[33] = test system: Staphylococcus aureus; experiment: Upregulation of mecA gene expression in Staphylococcus aureus at 50 umol/L after 8 hrs by semi-quantitative RT-PCR analysis relative to control; type: functional, organism-based; how it was run: as §4
[34] = test system: Staphylococcus aureus; experiment: Upregulation of sbi gene expression in Staphylococcus aureus at 50 umol/L after 8 hrs by real-time RT-PCR analysis relative to control; type: functional, organism-based; how it was run: as §4
[35] = test system: Staphylococcus aureus; experiment: Downregulation of hla gene expression in Staphylococcus aureus at 50 umol/L after 8 hrs by real-time RT-PCR analysis relative to control; type: functional, organism-based; how it was run: as §4
[36] = test system: Staphylococcus aureus; experiment: Downregulation of hla gene expression in Staphylococcus aureus at 50 umol/L after 8 hrs by semi-quantitative RT-PCR analysis relative to control; type: functional, organism-based; how it was run: as §4

SMILES: O=C(N/N=C/c1cc(Br)ccc1O)c1ccncc1
- Activity [1]: Active
- Activity [2]: Active
- Activity [3]: Active
- Activity [4]: Active
- MBC [5]: 3.2 µM (≈ 1.02 µg/mL)
- Activity [6]: Active
- Activity [7]: Active
- inhibition of growth at 100 µM [8]: 95.8%
- Activity [9]: Active
- Activity [10]: Active

SMILES: O=C(N/N=C/c1ccccc1O)c1ccncc1 [SALINAZID]
- inhibition of growth at 100 µM [8]: 6.81%

SMILES: CC(C)(C)c1cc(/C=N/NC(=O)c2ccncc2)c(O)c(C(C)(C)C)c1
- Activity [11]: Active
- inhibition of growth at 100 µM [12]: 95.5%
- Activity [13]: Active
- MBC [14]: 3.1 µM (≈ 1.1 µg/mL)
- inhibition of growth at 100 µM [8]: 13.4%
- fold change (FC) [15]: 2
- fold change (FC) [16]: 2
- Activity [17]: Active
- Activity [18]: Active

SMILES: CC(C)(C)c1cc(/C=N/NC(=O)COc2ccc(Cl)cc2)c(O)c(C(C)(C)C)c1
- inhibition of growth at 100 µM [8]: 10.5%
- inhibition of growth at 100 µM [19]: 19.7%

SMILES: O=C(COc1ccc(Cl)cc1)N/N=C/c1ccccc1O
- inhibition of growth at 100 µM [8]: 0.23%

SMILES: O=C(O)[C@H](Cc1ccccc1)/N=C/c1ccccc1O
- inhibition of growth at 100 µM [8]: 22.7%

SMILES: O=C(COc1ccc(Cl)cc1)N/N=C/c1cc([N+](=O)[O-])ccc1O
- Activity [20]: Active
- Activity [21]: Active
- Activity [22]: Active
- inhibition of growth at 100 µM [12]: 1.39%
- MBC [23]: 2.8 µM (≈ 0.979 µg/mL)
- Activity [24]: Active
- Activity [25]: Active
- Activity [26]: Active
- Activity [27]: Active
- Activity [28]: Active
- Activity [29]: Active
- Activity [30]: Active
- inhibition of growth at 100 µM [19]: 96.4%

SMILES: COc1ccc(CC(=O)N/N=C/c2cc(Br)ccc2O)cc1
- inhibition of growth at 100 µM [19]: 1.01%

SMILES: COC(=O)[C@H](Cc1ccccc1)/N=C/c1ccccc1O
- Activity [31]: Active
- Activity [11]: Active
- inhibition of growth at 100 µM [12]: 86.9%
- Activity [32]: Active
- Activity [13]: Active
- MBC [14]: 13.8 µM (≈ 3.91 µg/mL)
- inhibition of growth at 100 µM [8]: 14.6%
- Activity [17]: Active
- Activity [33]: Active
- Activity [34]: Active
- Activity [18]: Active
- inhibition of growth at 100 µM [19]: 4.21%

SMILES: CC(C)(C)c1cc(/C=N/NC(=O)c2ccccc2O)c(O)c(C(C)(C)C)c1
- Activity [31]: Active
- Activity [11]: Active
- inhibition of growth at 100 µM [12]: 70.9%
- Activity [13]: Active
- MBC [14]: 19 µM (≈ 7 µg/mL)
- inhibition of growth at 100 µM [8]: 13.9%
- fold change (FC) [15]: 2
- fold change (FC) [16]: 2
- Activity [35]: Active
- Activity [34]: Active
- Activity [36]: Active
